ChEMBL document CHEMBL4825685, “Structure activity relationship (SAR) study identifies a quinoxaline urea analog that modulates IKKβ phosphorylation for pancreatic cancer therapy” (Eur J Med Chem, 2021)
Activity calls are given as the source filed them. No cut-off for these calls is given here.

Key:
[1] = tested on: MIA PaCa-2; assay: Induction of apoptosis in human MIA PaCa-2 cells assessed as increase in caspase 3/7 activation at 10 uM incubated for 24 hrs by Caspase-Glo assay; assay type: functional, cell-based
Outline: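 MiaPaCa2 cells (2.5 × 10⁴/well) attached overnight, then treated 24 h at 0.1% final DMSO. alamarBlue added at 21 h for 3 h and fluorescence read at 560/590. Caspase-Glo luminescence read 2 h later. Luminescence ×100/fluorescence normalized to DMSO average, n = 3.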

[2] = target: T1, Inhibitor of nuclear factor kappa-B kinase subunit beta (Homo sapiens, UniProt O14920); assay: Inhibition of TNFalpha-induced IKKbeta mediated NF-kappaB activation in human Pancreatic cancer cells by luciferase reporter gene assay; parameters: species or system Pancreatic cancer cell
T1 sequence (O14920 whole entry): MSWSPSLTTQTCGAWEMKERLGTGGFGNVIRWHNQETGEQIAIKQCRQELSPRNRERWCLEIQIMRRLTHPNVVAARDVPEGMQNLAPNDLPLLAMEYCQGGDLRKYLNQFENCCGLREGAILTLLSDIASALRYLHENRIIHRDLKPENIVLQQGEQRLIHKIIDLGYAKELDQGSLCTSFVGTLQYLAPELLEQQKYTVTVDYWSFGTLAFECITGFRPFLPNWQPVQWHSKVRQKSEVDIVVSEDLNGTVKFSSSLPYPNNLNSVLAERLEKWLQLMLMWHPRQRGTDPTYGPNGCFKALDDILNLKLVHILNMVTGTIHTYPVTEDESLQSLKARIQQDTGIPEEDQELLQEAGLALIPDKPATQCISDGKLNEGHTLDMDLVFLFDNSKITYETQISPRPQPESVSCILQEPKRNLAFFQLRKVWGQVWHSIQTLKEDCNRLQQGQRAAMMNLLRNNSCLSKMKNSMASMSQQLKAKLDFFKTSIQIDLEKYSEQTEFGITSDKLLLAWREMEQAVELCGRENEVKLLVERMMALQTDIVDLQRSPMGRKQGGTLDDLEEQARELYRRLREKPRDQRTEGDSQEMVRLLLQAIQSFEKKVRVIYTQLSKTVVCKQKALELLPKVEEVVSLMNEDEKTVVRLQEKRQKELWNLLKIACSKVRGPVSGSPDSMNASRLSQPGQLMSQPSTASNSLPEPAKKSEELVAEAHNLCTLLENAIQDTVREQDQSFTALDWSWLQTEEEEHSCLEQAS

[3] = Cmax in CD1 mouse at 20 mg/kg, po measured up to 24 hrs measured by LC/MS-MS analysis; assay type: ADME, organism-based; parameters: route oral, dose 20 mg/kg, time <=24; conditions: in vivo
Outline: (§1)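 Oral 20 mg/kg given in DMSO:PEG400:H2O 1:4:5. Mice killed at 0.083, 0.25, 0.5, 1, 2, 4, 8 and 24 h and plasma analysed by LC/MS/MS with a carbamazepine internal standard. Parameters derived by non-compartmental analysis.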

[4] = MRT (0 to infinity) in CD1 mouse at 20 mg/kg, po measured up to 24 hrs measured by LC/MS-MS analysis; assay type: ADME, organism-based; conditions: in vivo; outline: as §1
[5] = Tmax in CD1 mouse at 20 mg/kg, po measured up to 24 hrs measured by LC/MS-MS analysis; assay type: ADME, organism-based; conditions: in vivo; outline: as §1
[6] = AUClast in CD1 mouse at 20 mg/kg, po measured up to 24 hrs measured by LC/MS-MS analysis; assay type: ADME, organism-based; parameters: route oral, dose 20 mg/kg, time <=24; conditions: in vivo; outline: as §1
[7] = AUC (0 to infinity) in CD1 mouse at 20 mg/kg, po measured up to 24 hrs measured by LC/MS-MS analysis; assay type: ADME, organism-based; parameters: route oral, dose 20 mg/kg, time <=24; conditions: in vivo; outline: as §1
[8] = Half life in CD1 mouse at 20 mg/kg, po measured up to 24 hrs measured by LC/MS-MS analysis; assay type: ADME, organism-based; conditions: in vivo; outline: as §1
[9] = Oral bioavailability in CD1 mouse at 20 mg/kg measured up to 24 hrs measured by LC/MS-MS analysis; assay type: ADME, organism-based; conditions: in vivo
Outline: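 %F taken from oral (20 mg/kg, DMSO:PEG400:H2O 1:4:5) and intravenous (10 mg/kg, DMSO:PEG400:H2O 1:5:4) AUC0-∞. Plasma sampled from 0.083 to 24 h and quantified by LC/MS/MS with a carbamazepine internal standard. Non-compartmental analysis.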

Cn1cc(-c2cnc3ccc(NC(=O)Nc4ccc(F)c(Cl)c4)cc3n2)cn1
Activity [1]: inactive

O=C(Nc1ccc(Br)cc1)Nc1ccc2nc(-c3ccco3)c(-c3ccco3)nc2c1
IC50 [2]: 8.4 µM
Cmax [3]: 0.3 µg/mL
MRT inf [4]: 5.2 h
Tmax [5]: 2.5 h
AUC(0-t) at 24 h [6]: 1.63 µg·h/mL
Activity [1]: inactive
AUC(0-inf) [7]: 1.86 µg·h/mL
half-life [8]: 2 h
bioavailability [9]: 3.1%

Cn1cc(-c2cnc3ccc(NC(=O)Nc4cccc(C(F)(F)F)c4)cc3n2)cn1
Activity [1]: inactive

Cn1cc(-c2cnc3ccc(NC(=O)Nc4ccc(F)c(OC(F)(F)F)c4)cc3n2)cn1
Activity [1]: inactive
